Experimental data gathered from unrelated publications.
Lines come from different studies, so protocols differ.
Target: Protein-tyrosine kinase 6 (PTK6, Homo sapiens, UniProt Q13882)

`C#Cc1n[nH]c2c(-c3cn([C@@H](C)c4ccccc4)c(=O)[nH]c3=O)cc(F)cc12` gave an inhibition of 9.4% (enzyme activity; inhibitor; 0.1 µM).
The remaining binding of `Cc1nn(C)cc1-c1nc2c(N3CCN(Cc4ccc(Cl)cc4)CC3)c(Cl)cnc2[nH]1` is reported as 96% (binding; competition with immobilised ligand; 1 µM).
`Cn1cc(-c2cc(F)cc(N3CCn4c(cc5c4CCCC5)C3=O)c2CO)cc(Nc2ccc(N3CCN(C4COC4)CC3)cn2)c1=O` gave an inhibition of 10% (enzyme activity; inhibitor; 0.1 µM).
For `O=c1[nH]c2ccccc2n1C1CCN(Cc2ccc(-c3[nH]c4cc5ncnc5cc4nc3-c3ccccc3)cc2)CC1`, the remaining signal was 91.1% (cell-free assay; 0.5 µM).
For `Cn1cc(-c2cccc(N3CCc4c(sc5c4CC(C)(C)C5)C3=O)c2CO)cc(Nc2ccncn2)c1=O`, the inhibition was 1% (enzyme activity; inhibitor; 1 µM).
For `C#Cc1n[nH]c2c(-c3cn([C@@H](C)c4ccccn4)c(=O)[nH]c3=O)cc(F)cc12`, the inhibition was 5.5% (enzyme activity; inhibitor; 0.1 µM).
For `Cn1cncc1[C@@](O)(COc1ccc(C#N)cc1-c1ccc(OC(F)(F)F)cc1)c1ccc(C#N)cc1`, the remaining binding was 100% (cell-free assay; competition with immobilised ligand; 1 µM).
`COc1cc(Nc2ncc(F)c(Nc3ccc4c(n3)NC(=O)C(C)(C)O4)n2)cc(OC)c1OC` gave an inhibition of 82% (binding; 10 µM).
For `CC(C)(C)c1cc(C=C(C#N)C#N)cc(Br)c1O`, the remaining activity was 91.4% (enzyme activity; inhibitor; 0.5 µM).
With `COc1ncccc1-c1cnn2ccc(N3CCN(C(=O)OC(C)C)CC3)nc12` the remaining binding was 61% (binding; competition with immobilised ligand; 1 µM).
